Test results from ChEMBL document CHEMBL1122058, “Agents for the treatment of brain injury. 1. (Aryloxy)alkanoic acids” (J Med Chem, 1982).
Activity calls are given as the source filed them. The calls are words filed in the database; no cut-off is given here.

What was measured:
[1] = Distribution coefficient (D %) between octanol and buffer of pH 7.4; assay type: physicochemical; details: octanol/water
Felis catus [2] = species: Felis catus; assay: In vitro inhibition of HCO3- stimulated swelling in cat cerebrocortical tissue slice; assay type: functional; details: read-out: I 50
How it was run: (§1)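 Cat cerebral cortex slices (~150 mg, 0.5 mm) incubated aerobically 60 min at 37 °C in K+-rich (27 mM) Hepes-buffered saline-glucose with test compound as Na salt. HCO3- (NaHCO3 or TEAB) added from sidearm at 20 min to 10 mM final; HCO3- flasks gassed with 2.5% CO2/97.5% O2. Swelling by reweighing; Na+/K+ by flame photometry, Cl- by amperometric titration. Units: per g initial fresh weight; means ± SE, Student's t test.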

Rattus norvegicus [3] = species: Rattus norvegicus; assay: Relative salidiuretic efficacy was scored in Rat; weak; assay type: functional, organism-based; details: Urine
[4] = Dissociation constant (pKa) (determined in 30% EtOH); assay type: physicochemical
Rattus norvegicus [5] = species: Rattus norvegicus; assay: Relative salidiuretic efficacy was scored in Rat; inactive; assay type: functional, organism-based; details: Urine
Rattus norvegicus [6] = species: Rattus norvegicus; assay: Relative salidiuretic efficacy was scored in Rat; Marginal; assay type: functional, organism-based; details: Urine
Canis familiaris [7] = species: Canis familiaris; assay: Relative salidiuretic efficacy was scored in dog; Marginal; assay type: functional, organism-based; details: Canis lupus familiaris; Urine
Pan troglodytes [8] = species: Pan troglodytes; assay: Relative salidiuretic efficacy was scored in chimpanzee; weak; assay type: functional, organism-based; details: Urine
Canis familiaris [9] = species: Canis familiaris; assay: Relative salidiuretic efficacy was scored in dog; weak; assay type: functional, organism-based; details: Canis lupus familiaris; Urine
Pan troglodytes [10] = species: Pan troglodytes; assay: Relative salidiuretic efficacy was scored in chimpanzee; moderate; assay type: functional, organism-based; details: Urine
Rattus norvegicus [11] = species: Rattus norvegicus; assay: Relative salidiuretic efficacy was scored in Rat; moderate; assay type: functional, organism-based; details: Urine
Canis familiaris [12] = species: Canis familiaris; assay: Relative salidiuretic efficacy was scored in dog; moderate; assay type: functional, organism-based; details: Canis lupus familiaris; Urine
Felis catus [13] = species: Felis catus; assay: In vitro inhibition of HCO3- stimulated swelling in cat cerebrocortical tissue slice; At no concentration was swelling inhibited 100%; assay type: functional; details: read-out: I 50; how it was run: as §1
Homo sapiens [14] = species: Homo sapiens; assay: Relative salidiuretic efficacy was scored in human; moderate; assay type: functional, organism-based; details: Urine
Homo sapiens [15] = species: Homo sapiens; assay: Relative salidiuretic efficacy was scored in human; very marked; assay type: functional, organism-based; details: Urine
Canis familiaris [16] = species: Canis familiaris; assay: Relative salidiuretic efficacy was scored in dog; very marked; assay type: functional, organism-based; details: Canis lupus familiaris; Urine
Pan troglodytes [17] = species: Pan troglodytes; assay: Relative salidiuretic efficacy was scored in chimpanzee; very marked; assay type: functional, organism-based; details: Urine
Rattus norvegicus [18] = species: Rattus norvegicus; assay: Relative salidiuretic efficacy was scored in Rat; very marked; assay type: functional, organism-based; details: Urine

CCCC[C@@]1(C2CCCC2)Cc2cc(OCC(=O)O)c(Cl)c(Cl)c2C1=O
Distribution [1]: 99%
IC50 (Felis catus [2]): 50000 nM
Relative salidiuretic activity (Rattus norvegicus [3]): weak
pKa [4]: 3.9

CCCC[C@]1(C2CCCC2)Cc2cc(OCC(=O)O)c(Cl)c(Cl)c2C1=O
Distribution [1]: 99%
IC50 (Felis catus [2]): 0.3 nM
Relative salidiuretic activity (Rattus norvegicus [3]): weak
pKa [4]: 3.9

CCCC[C@]1(C2CCCC2)Cc2cc(OCCCC(=O)O)c(Cl)c(Cl)c2C1=O
Distribution [1]: 99.9%
IC50 (Felis catus [2]): 1000 nM
pKa [4]: 4.4
Relative salidiuretic activity (Rattus norvegicus [5]): inactive

CCCC[C@@]1(C2CCCC2)Cc2cc(OCCCC(=O)O)c(Cl)c(Cl)c2C1=O
Distribution [1]: 99.9%
pKa [4]: 4.4
Relative salidiuretic activity (Rattus norvegicus [5]): inactive

C[C@@]1(C2CCCC2)Cc2cc(OCCCC(=O)O)c(Cl)c(Cl)c2C1=O
Distribution [1]: 99%
IC50 (Felis catus [2]): 250 nM
pKa [4]: 5.7
Relative salidiuretic activity (Rattus norvegicus [6]): inactive
Relative salidiuretic activity (Canis familiaris [7]): inactive

CCC(C)C(=O)c1ccc(OCC(=O)O)c(Cl)c1Cl (stereo not drawn)
Distribution [1]: 96%
IC50 (Felis catus [2]): 500 nM
pKa [4]: 3.5
Relative salidiuretic activity (Pan troglodytes [8]): weak
Relative salidiuretic activity (Canis familiaris [9]): weak
Relative salidiuretic activity (Rattus norvegicus [5]): inactive

CC(C)(Oc1cc2c(c(Cl)c1Cl)C(=O)C(C)(C1CCCC1)C2)C(=O)O (racemic)
Distribution [1]: 98.6%
IC50 (Felis catus [2]): > 100000 nM
pKa [4]: 3.7

CC1(C2CCCC2)Cc2cc(OC/C=C/CC(=O)O)c(Cl)c(Cl)c2C1=O (racemic)
Distribution [1]: 98%
IC50 (Felis catus [2]): > 40000 nM
pKa [4]: 5.1

CCCCC1(C2CCCC2)Cc2cc(OCCCC(=O)O)c(Cl)c(Cl)c2C1=O (racemic)
Distribution [1]: 99.8%
IC50 (Felis catus [2]): 4 nM
pKa [4]: 4.4
Relative salidiuretic activity (Rattus norvegicus [5]): inactive

CCC1(C2CCCC2)Cc2cc(OCC(=O)O)c(Cl)c(Cl)c2C1=O (racemic)
Distribution [1]: 97%
Relative salidiuretic activity (Pan troglodytes [10]): moderate
IC50 (Felis catus [2]): 1 nM
pKa [4]: 3.9
Relative salidiuretic activity (Rattus norvegicus [11]): moderate
Relative salidiuretic activity (Canis familiaris [12]): moderate

CC1(Cc2ccccc2)Cc2cc(OCCCC(=O)O)c(Cl)c(Cl)c2C1=O (racemic)
Distribution [1]: 99.5%
IC50 (Felis catus [2]): > 100000 nM
pKa [4]: 6.3

CC1(C2CCCC2)Cc2cc(OCc3ccc(C(=O)O)cc3)c(Cl)c(Cl)c2C1=O (racemic)
Distribution [1]: 100%
IC50 (Felis catus [2]): > 10000 nM
pKa [4]: 6.2

CC1(Cc2ccccc2)Cc2cc(OCC(=O)O)c(Cl)c(Cl)c2C1=O (racemic)
Distribution [1]: 91%
Relative salidiuretic activity (Pan troglodytes [10]): Marginal
IC50 (Felis catus [2]): 1 nM
pKa [4]: 3.8
Relative salidiuretic activity (Rattus norvegicus [6]): Marginal
Relative salidiuretic activity (Canis familiaris [7]): Marginal

CC1(C2CCCC2)Cc2cc(OC3(C(=O)O)CCC3)c(Cl)c(Cl)c2C1=O (racemic)
Distribution [1]: 98.6%
pKa [4]: 3.8
IC50 (Felis catus [13]): 1000 nM

CCCCC1(C2CCCC2)Cc2cc(OCC(=O)O)c(Cl)c(Cl)c2C1=O (racemic)
Distribution [1]: 99%
IC50 (Felis catus [2]): 3 nM
Relative salidiuretic activity (Rattus norvegicus [3]): weak
pKa [4]: 3.9

CCC1(C2CCCC2)Cc2cc(OCCCC(=O)O)c(Cl)c(Cl)c2C1=O (racemic)
Distribution [1]: 98.7%
IC50 (Felis catus [2]): > 10 nM
pKa [4]: 3.8
Relative salidiuretic activity (Rattus norvegicus [6]): Marginal

O=C(O)COc1cc2c(c(Cl)c1Cl)C(=O)C(C1CCCC1)C2 (racemic)
Distribution [1]: 83%
IC50 (Felis catus [2]): 10000 nM
Relative salidiuretic activity (Rattus norvegicus [3]): moderate
pKa [4]: 3.9
Relative salidiuretic activity (Canis familiaris [12]): moderate
Relative salidiuretic activity (Pan troglodytes [8]): moderate
Relative salidiuretic activity (Homo sapiens [14]): moderate

NS(=O)(=O)c1cc(C(=O)O)c(NCc2ccco2)cc1Cl [FUROSEMIDE]
Distribution [1]: 28%
IC50 (Felis catus [2]): 10000 nM
Relative salidiuretic activity (Homo sapiens [15]): Active
Relative salidiuretic activity (Canis familiaris [16]): Active
Relative salidiuretic activity (Pan troglodytes [17]): Active
Relative salidiuretic activity (Rattus norvegicus [18]): Active
